Consider 30 compounds from ChEMBL document CHEMBL4334481, “First Nondiscriminating Translocator Protein Ligands Produced from a Carbazole Scaffold” (J Med Chem, 2019).

SMILES strings stand for the structures. The source made the active and inactive calls. The rule behind the calls is not given here.

Broadly, the Ki is the dissociation constant of the complex between target and ligand, obtained from inhibition or displacement. Usually inhibition stands for how much of the control response was suppressed.

For assay [1], the target named is T1, Translocator protein (Homo sapiens, UniProt P30536). Description: Displacement of [3H]PK11195 from wild-type human TSPO expressed in HEK293 cell membranes after 90 mins by scintillation counting method.
The species entered for assay [2] is Homo sapiens. As to the kind of experiment: Selectivity ratio of ki for human TSPO A147T mutant expressed in HEK293 cell membranes to ki for human TSPO expressed in HEK293 cell membranes. The format is cell-based. The procedure, abridged:
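Membranes from stably transfected HEK293 cells (PBS/0.04% EDTA detachment, homogenised in Tris-HCl, washed by 48000 g spins), 20 µg protein/well for WT or 10 µg/well for A147T, incubated with 10 nM [3H]PK 11195 and competitor at log-spaced 3.1 nM–10 µM, 90 min, 4 °C.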

The target in assay [3] is T1, Translocator protein. As to the kind of experiment: Binding affinity to wild-type human TSPO expressed in HEK293 cells assessed as inhibition of cell proliferation at 100 uM incubated for 48 hrs by Brdu incorporation-based ELISA relative to control. The procedure, abridged: (§1)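 Stably transfected WT or A147T TSPO HEK293 cells, 8.75 x 10^3/well on poly-L-lysine-coated plates for 24 h, then 100 µM ligand for 48 h. BrdU added 4 h at 37 °C, BrdU incorporation ELISA stopped with 1 M sulfuric acid, absorbance 450 nm; normalised to vehicle-treated controls; n ≥ 3; two-way ANOVA with Dunnett's test.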
For orientation: In an ELISA, binding on a coated surface is turned into a signal by an enzyme label.

Assay [4] has as its system Translocator protein (Homo sapiens), P30536 [UNDEFINED MUTATION]. Description: Binding affinity to human TSPO A147T mutant expressed in HEK293 cells assessed as inhibition of cell viability at 100 uM incubated for 48 hrs by CellTiter Blue assay relative to control. The format is cell-based. The procedure, abridged:
(§2)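 Stably transfected WT or A147T TSPO HEK293 cells, 8.75 x 10^3/well on poly-L-lysine (100 µg/mL) plates for 24 h, then 100 µM ligand for 48 h. CellTiter Blue (resazurin) added for 4 h at 37 °C; fluorescence 530 ex/590 em; normalised to vehicle-treated cells; three independent experiments; two-way ANOVA with Dunnett's test.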

In assay [5] the target is T1, Translocator protein. As to the kind of experiment: Binding affinity to wild-type human TSPO expressed in HEK293 cells assessed as inhibition of cell viability at 100 uM incubated for 48 hrs by CellTiter Blue assay relative to control. Type of assay: cell-based. In a few lines:
as §2
(Resazurin is reduced to fluorescent resorufin, in cell work by metabolically active cells.)

Assay [6] relates to Translocator protein (Homo sapiens), P30536 [UNDEFINED MUTATION]. Description: Binding affinity to human TSPO A147T mutant expressed in HEK293 cells assessed as inhibition of cell proliferation at 100 uM incubated for 48 hrs by Brdu incorporation-based ELISA relative to control. In a few lines: as §1
Assay [7] shares this test system. As to the kind of experiment: Potency index, ratio of PK11195 Ki to compound Ki for human TSPO A147T mutant expressed in HEK293 cell membranes. Type of assay: cell-based.
The target in assay [8] is T1, Translocator protein. Description: Displacement of [3H]PK11195 from human TSPO A147T mutant expressed in HEK293 cells after 90 mins by scintillation counting method. Type of assay: cell-based. For orientation: Loss of bound radioactivity is the signal in a displacement assay; it reports binding, not function.
Assay [9] is filed under the species Homo sapiens. Description: Selectivity ratio of ki for human TSPO A147T mutant expressed in HEK293 cells to ki for human TSPO expressed in HEK293 cells. Type of assay: cell-based.
For assay [10], the target named is T1, Translocator protein. As to the kind of experiment: Potency index, ratio of PK11195 Ki to compound Ki for wild-type human TSPO expressed in HEK293 cell membranes. The format is cell-based.
Assay [11] addresses T1, Translocator protein. As to the kind of experiment: Displacement of [3H]PK11195 from wild-type human TSPO expressed in HEK293 cells after 90 mins by scintillation counting method. The format is cell-based.
The target in assay [12] is Translocator protein (Rattus norvegicus) (UniProt P16257). Description: Binding affinity to TSPO in rat C6 glioma cells assessed as steroidogenic activity by measuring increase in pregnenolone level after 2 hrs by ELISA. Type of assay: cell-based. In a few lines:
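C6 glioma cells plated at 1 x 10^5/well, after 24 h washed twice with ELISA buffer (HEPES-NaOH pH 7.4, 0.1% BSA, glucose, salts), then ligand 100 µM for 2 h in buffer containing trilostane 25 µM and SU10603 10 µM; vehicle 0.1% DMSO. Buffer collected, spun 1500 g, pregnenolone quantified by ELISA; n ≥ 3; one-way ANOVA with Dunnett's test.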

Assay [13] concerns Translocator protein (Homo sapiens), P30536 [UNDEFINED MUTATION]. As to the kind of experiment: Positive allosteric modulation of human TSPO A147T mutant expressed in HEK293 cells assessed as potentiation of PK11195-induced reduction in cell proliferation at 100 uM after 48 hrs by Brdu incorporation-based ELISA. The procedure, abridged:
(§3)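 WT or A147T TSPO HEK293 cells (8.75 x 10^3/well, poly-L-lysine plates, 24 h) co-treated with 100 µM PK 11195 plus 100 µM ligand for 48 h; proliferation by BrdU ELISA (4 h BrdU labelling, 450 nm read); compared with PK 11195 alone; n ≥ 3; two-way ANOVA with Dunnett's test.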

Assay [14] addresses T1, Translocator protein. As to the kind of experiment: Positive allosteric modulation of wild-type human TSPO expressed in HEK293 cells assessed as potentiation of PK11195-induced reduction in cell proliferation at 100 uM after 48 hrs by Brdu incorporation-based ELISA. In a few lines: as §3

T1 sequence (P30536 whole entry): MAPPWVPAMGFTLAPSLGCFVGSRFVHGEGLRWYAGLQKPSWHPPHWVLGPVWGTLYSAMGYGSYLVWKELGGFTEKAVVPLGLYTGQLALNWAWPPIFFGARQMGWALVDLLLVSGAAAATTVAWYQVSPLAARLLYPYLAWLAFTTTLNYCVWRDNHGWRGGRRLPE
Sequence of Translocator protein (Homo sapiens), P30536 [UNDEFINED MUTATION] (P30536 whole entry, looked up, stated change not applied): as the sequence (P30536 whole entry) above
Sequence of Translocator protein (Rattus norvegicus) (P16257 whole entry, looked up): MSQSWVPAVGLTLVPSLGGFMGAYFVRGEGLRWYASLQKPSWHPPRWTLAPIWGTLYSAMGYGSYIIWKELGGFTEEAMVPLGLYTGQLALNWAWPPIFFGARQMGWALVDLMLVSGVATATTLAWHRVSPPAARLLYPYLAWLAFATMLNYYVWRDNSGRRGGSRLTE

`CCN(Cc1ccccc1F)C(=O)Cn1c2ccccc2c2ccccc21` displayed a Ki in assay [1] of 0.184 µM. Further, in [2], the Ratio Ki came out at 17.

As for `CCN(Cc1ccc(OC)cc1)C(=O)Cn1c2ccccc2c2ccccc21`, the Ki in assay [1] is 4.74 µM. In addition, the Ratio Ki in [2] was over 2.1.

Take `COc1cccc(CN(C)C(=O)Cn2c3ccccc3c3cc(-c4cccc(Cl)c4)ccc32)c1`: the Ki in assay [1] came out at 0.201 µM. The Ratio Ki in assay [2] stood at 3.2.

With `CN(Cc1ccccc1)C(=O)Cn1c2ccccc2c2ccccc21`, the inhibition result in assay [3], in assay [4], in assay [5] and in [6] was “inactive” each time. Also, in assay [1], the Ki was 0.053 µM. In addition, the Ratio Ki in assay [2] came to 2.5.

In the case of `O=C(Cn1c2ccccc2c2ccccc21)NCc1ccccc1`, the Ki in [1] is over 10 µM.

On to `CCN(Cc1ccc(F)cc1)C(=O)Cn1c2ccccc2c2ccccc21`, for which the affinity in assay [1] corresponds to a Ki of 0.694 µM. Further, the Ratio Ki in assay [2] is over 14.4.

In turn, `CCN(Cc1ccccc1NC(C)=O)C(=O)Cn1c2ccccc2c2ccccc21` yielded a Ki in assay [1] of 0.243 µM. In addition, the Ratio Ki in [2] is over 41.2.

Turning to `COc1cccc(CN(C)C(=O)Cn2c3ccccc3c3cc(-c4ccc(Cl)cc4)ccc32)c1`, the Ki in [1] is 3.55 µM. The Ratio Ki in assay [2] came out at 0.5.

As for `COc1cccc(CN(C)C(=O)Cn2c3ccccc3c3cc(-c4ccccc4Cl)ccc32)c1`, the inhibition entry in assay [4] and in assay [5] was “inactive” each time. Also, the affinity in [1] corresponds to a Ki of 0.231 µM. In [2], the Ratio Ki is 0.9.

In assay [1], `CCN(Cc1ccccc1OC)C(=O)Cn1c2ccccc2c2ccccc21` registered a Ki of 1.53 µM. The Ratio Ki in [2] worked out at 1.

As for `CCN(Cc1cccc(OC)c1)C(=O)Cn1c2ccccc2c2cc(-c3ccccc3)ccc21`, the inhibition entry in assay [3], in [4] and in [5] was “inactive” in each case. In [1], this compound yielded a Ki of 0.385 µM. For the same compound, the Ratio Ki in [2] turned out to be 1.1. The inhibition result in [6] was “Active”.

`CCN(Cc1cccc(OC)c1)C(=O)Cn1c2ccccc2c2cc(-c3ccc(OC)cc3)ccc21` had a Ki in assay [1] of 0.447 µM. In addition, in [2], the Ratio Ki was 0.8.

Regarding `COc1ccc(-c2ccc3c(c2)c2ccccc2n3CC(=O)N(C)Cc2cccc(OC)c2)cc1`, the inhibition entry in assay [3], in assay [4], in assay [5] and in [6] was “inactive” throughout. The Ratio Ki in assay [7] stood at 1.1; in assay [9], 7.3; in assay [10], 3.4; in assay [2], 3.8. The Ki in assay [8] is 0.0232 µM; in assay [1], 0.0066 µM; in [11] it was 0.0032 µM. The outcome in [12] was inactive.

On to `CCN(CC)C(=O)Cn1c2ccccc2c2ccccc21`, for which the Ratio Ki in [2] worked out at 5.9.

Turning to `CCN(Cc1cccnc1)C(=O)Cn1c2ccccc2c2ccccc21`, in assay [1], the Ki was over 10 µM.

For the compound `CCN(Cc1ccccc1C(F)(F)F)C(=O)Cn1c2ccccc2c2ccccc21`, the Ki in assay [1] is over 10 µM.

Regarding `CC[C@@H](C)N(C)C(=O)c1cc2ccccc2c(-c2ccccc2Cl)n1`, the inhibition was 83% in [3], 68% in [4], 65% in assay [5] and 81% in [6]. Moreover, the outcome in [12] was Active.

As for `COc1cccc(CN(C)C(=O)Cn2c3ccccc3c3cc(-c4ccccc4)ccc32)c1`, the inhibition result in assay [3], in [4], in [5] and in assay [6] was “inactive” each time. The outcome in [13] and in assay [14] was Active. The compound also registered a Ki in [1] of 0.231 µM. The Ratio Ki in assay [2] was 0.9.

Turning to `CCN(Cc1cccc(C(F)(F)F)c1)C(=O)Cn1c2ccccc2c2ccccc21`, the inhibitory constant (Ki) in assay [1] is over 10 µM.

Take `CCN(Cc1cccc(OC)c1)C(=O)Cn1c2ccccc2c2ccccc21`: the inhibition entry in assay [3], in assay [4], in assay [5] and in [6] was “inactive” in each case. Besides, the results for the Ki in [8], in assay [1] and in assay [11] were 0.277 µM, 0.0961 µM and 0.217 µM, respectively. In addition, the Ratio Ki in assay [9] is 1.2; in assay [2], 1. In [12], the outcome was inactive.

In the case of `CCN(Cc1ccccc1)C(=O)Cn1c2ccccc2c2ccccc21`, the inhibition entry in [3], in [4], in assay [5] and in assay [6] was “inactive” throughout. In [1], this compound came in with an inhibition constant (Ki) of 0.07 µM. In assay [2], the Ratio Ki worked out at 4.5.

With `CCN(Cc1cccc(F)c1)C(=O)Cn1c2ccccc2c2ccccc21`, the inhibitory constant (Ki) in assay [1] was found to be 0.563 µM. In assay [2], the Ratio Ki was over 17.8.

Regarding `CCN(Cc1cccc(OC)c1)C(=O)Cn1c2ccccc2c2cc(Br)ccc21`, the inhibition entry in assay [3], in assay [4], in [5] and in assay [6] was “inactive” throughout. In assay [1], this compound had a Ki of 0.469 µM. Besides, the Ratio Ki in assay [2] is 1.

The compound `CCN(Cc1ccccn1)C(=O)Cn1c2ccccc2c2ccccc21` had a Ki in assay [1] of over 10 µM.

For the compound `CCN(Cc1ccc(NC(C)=O)cc1)C(=O)Cn1c2ccccc2c2ccccc21`, the Ki in assay [1] was over 10 µM.

`CCN(Cc1ccc(C(F)(F)F)cc1)C(=O)Cn1c2ccccc2c2ccccc21`: the Ki in assay [1] was over 10 µM.

On to `CCN(Cc1ccncc1)C(=O)Cn1c2ccccc2c2ccccc21`, for which the Ki in [1] is over 10 µM.

In the case of `CN(C)C(=O)Cn1c2ccccc2c2ccccc21`, the Ki in assay [1] is over 10 µM.

In turn, `COc1cccc(CN(C)C(=O)Cn2c3ccccc3c3cc(Br)ccc32)c1` came in with a Ki in assay [1] of over 10 µM.

In [1], `CCN(Cc1cccc(NC(C)=O)c1)C(=O)Cn1c2ccccc2c2ccccc21` showed a Ki of over 10 µM.
